Converted amounts (≈) assume the structure as drawn. The source made the active and inactive calls. No cut-off for these calls is given here. Where a SMILES comes first, the peptide text is derived from it. [ ]: non-standard residue; d: D form. The star is where a group is joined. Triazol3yl(1,2,4-5-NH2) = Nc1nc(*)n[nH]1; dPhe(4-Cl) = N[C@H](Cc1ccc(Cl)cc1)C(=O)O; d2Nal = N[C@H](Cc1ccc2ccccc2c1)C(=O)O; Lys(iPr) = CC(C)NCCCC[C@H](N)C(=O)O; d3Pal = N[C@H](Cc1cccnc1)C(=O)O; Nicotinoyl = O=C(c1cccnc1)*
Assays:
Rattus norvegicus [1] = organism: Rattus norvegicus; experiment: In vitro histamine release by rat mast cells.; conditions: read-out: ED50 (the source's name)
[2] = molecular target: T1, Gonadotropin-releasing hormone receptor (Rattus norvegicus, UniProt P30969); experiment: In vitro binding affinity of Gonadotropin-releasing hormone antagonist was measured in rat pituitary cell membranes; set-up: species or system Pituitary gland cell, Membrane
T1 sequence (P30969 whole entry): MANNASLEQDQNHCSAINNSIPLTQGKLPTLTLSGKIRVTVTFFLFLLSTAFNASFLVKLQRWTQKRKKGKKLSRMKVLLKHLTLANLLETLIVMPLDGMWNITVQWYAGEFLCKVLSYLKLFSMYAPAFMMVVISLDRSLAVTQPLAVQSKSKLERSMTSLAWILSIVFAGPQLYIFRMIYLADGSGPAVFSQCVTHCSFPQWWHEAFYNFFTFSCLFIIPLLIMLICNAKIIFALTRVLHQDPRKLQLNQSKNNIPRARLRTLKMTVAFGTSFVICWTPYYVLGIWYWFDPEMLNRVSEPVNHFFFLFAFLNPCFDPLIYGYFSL
In short: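 Displacement binding on pituitary cell membranes with [DAla6,NMe-Leu7,Pro9-NHEt]GnRH as standard; analogue KD values calculated from potencies relative to that standard derived from displacement data.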

Rattus norvegicus [3] = experiment: Potency (1 mg/rat) using anti-ovulatory assay, expressed as rat ovulating/total number of treated rats measured after sc administration; 1/17; assay type: functional, organism-based
Rattus norvegicus [4] = experiment: Potency (0.5 mg/rat) using anti-ovulatory assay, expressed as rat ovulating/total number of treated rats measured after sc administration; 8/18; assay type: functional, organism-based
[5] = molecular target: Gonadotropin-releasing hormone receptor (Rattus norvegicus) (UniProt P30969); experiment: Antagonist potency at GnRH receptor relative to a standard ([Ac-delta3Pro, DFpa2, DTrp3,6]GnRH).
Rattus norvegicus [6] = experiment: Potency (2 mg/rat) using anti-ovulatory assay, expressed as rat ovulating/total number of treated rats measured after sc administration; 2/10; assay type: functional, organism-based
Rattus norvegicus [7] = experiment: Potency (2 mg/rat) using anti-ovulatory assay, expressed as rat ovulating/total number of treated rats measured after sc administration; 1/10; assay type: functional, organism-based
Rattus norvegicus [8] = experiment: Potency (5 mg/rat) using anti-ovulatory assay, expressed as rat ovulating/total number of treated rats measured after sc administration; 14/20; assay type: functional, organism-based
Rattus norvegicus [9] = experiment: Potency (0.5 mg/rat) using anti-ovulatory assay, expressed as rat ovulating/total number of treated rats measured after sc administration; 6/6; assay type: functional, organism-based
Rattus norvegicus [10] = experiment: Potency (1 mg/rat) using anti-ovulatory assay, expressed as rat ovulating/total number of treated rats measured after sc administration; 2/8; assay type: functional, organism-based
Rattus norvegicus [11] = experiment: Potency (2.5 mg/rat) using anti-ovulatory assay, expressed as rat ovulating/total number of treated rats measured after sc administration; 2/8; assay type: functional, organism-based
Rattus norvegicus [12] = experiment: Potency (1 mg/rat) using anti-ovulatory assay, expressed as rat ovulating/total number of treated rats measured after sc administration; 5/5; assay type: functional, organism-based
Rattus norvegicus [13] = experiment: Potency (2.5 mg/rat) using anti-ovulatory assay, expressed as rat ovulating/total number of treated rats measured after sc administration; 0/7; assay type: functional, organism-based
Rattus norvegicus [14] = experiment: Potency (1.0 mg/rat) using anti-ovulatory assay, expressed as rat ovulating/total number of treated rats measured after sc administration; 5/5; assay type: functional, organism-based

SMILES	EC50 (Rattus norvegicus [1])	Kd [2]	Relative potency [5]	further results
CC(=O)N[C@H](Cc1ccc2ccccc2c1)C(=O)N[C@H](Cc1ccc(Cl)cc1)C(=O)N[C@H](Cc1cccnc1)C(=O)N[C@@H](CO)C(=O)N[C@@H](CCCCNc1n[nH]c(N)n1)C(=O)N[C@H](CCCCNc1n[nH]c(N)n1)C(=O)N[C@@H](CC(C)C)C(=O)N[C@@H](CCCCNC(C)C)C(=O)N1CCC[C@H]1C(=O)N[C@H](C)C(N)=O (Ac-[d2Nal][dPhe(4-Cl)][d3Pal]SK(Triazol3yl(1,2,4-5-NH2))[dK](Triazol3yl(1,2,4-5-NH2))L[Lys(iPr)]P[dA]-NH2)		0.48 nM		
CC(C)C[C@H](NC(=O)[C@@H](CCCCNC(=NC#N)NC1CCCCC1)NC(=O)[C@H](CCCCNC(=NC#N)NC1CCCCC1)NC(=O)[C@H](CO)NC(=O)[C@H](Cc1c[nH]c2ccccc12)NC(=O)[C@H](Cc1cnc[nH]1)NC(=O)[C@@H]1CCC(=O)N1)C(=O)N[C@@H](CCCCNC(C)C)C(=O)N1CCC[C@H]1C(=O)N[C@H](C)C(N)=O		1.2 nM		
CC(=O)N[C@H](Cc1ccc2ccccc2c1)C(=O)N[C@H](Cc1ccc(F)cc1)C(=O)N[C@H](Cc1c[nH]c2ccccc12)C(=O)N[C@@H](CO)C(=O)N[C@@H](Cc1ccc(O)cc1)C(=O)N[C@H](CCCN=C(N)N)C(=O)N[C@@H](CC(C)C)C(=O)N[C@@H](CCCN=C(N)N)C(=O)N1CCC[C@H]1C(=O)NCC(N)=O (HELM PEPTIDE1{[ac].[O=C([C@@H](Cc1ccc2ccccc2c1)N[*:1])[*:2]].[O=C([C@@H](Cc1ccc(F)cc1)N[*:1])[*:2]].[dW].S.Y.[dR].L.R.P.G.[am]}$$$$V2.0)	0.17 µg/mL (≈ 0.118 µM)			
CC(C)C[C@H](NC(=O)[C@@H](CCCCNc1n[nH]c(N)n1)NC(=O)[C@H](Cc1ccc(O)cc1)NC(=O)[C@H](CO)NC(=O)[C@@H](CCCCNc1n[nH]c(N)n1)NC(=O)[C@H](Cc1c[nH]cn1)NC(=O)[C@@H]1CCC(=O)N1)C(=O)N[C@@H](CCCCNC(C)C)C(=O)N1CCC[C@H]1C(=O)N[C@H](C)C(N)=O	> 150 µg/mL			
CCCCCC/N=C(\NC#N)NCCCC[C@H](NC(=O)[C@H](CO)NC(=O)[C@H](Cc1c[nH]c2ccccc12)NC(=O)[C@H](Cc1c[nH]cn1)NC(=O)[C@@H]1CCC(=O)N1)C(=O)N[C@H](CCCCN/C(=N/CCCCCC)NC#N)C(=O)N[C@@H](CC(C)C)C(=O)N[C@@H](CCCCNC(C)C)C(=O)N1CCC[C@H]1C(=O)N[C@H](C)C(N)=O		3.3 nM	0.14	Activity (Rattus norvegicus [11]): Weak activity; Activity (Rattus norvegicus [12]): inactive
CC(=O)N[C@H](Cc1ccc2ccccc2c1)C(=O)N[C@H](Cc1ccc(Cl)cc1)C(=O)N[C@H](Cc1cccnc1)C(=O)N[C@@H](CO)C(=O)N[C@@H](CCCCNC(=O)c1cccnc1)C(=O)N[C@H](CCCCNC(=O)c1cccnc1)C(=O)N[C@@H](CC(C)C)C(=O)N[C@@H](CCCCNC(C)C)C(=O)N1CCC[C@H]1C(=O)N[C@H](C)C(N)=O (Ac-[d2Nal][dPhe(4-Cl)][d3Pal]SK(Nicotinoyl)[dK](Nicotinoyl)L[Lys(iPr)]P[dA]-NH2)	> 300 µg/mL			
CC(C)C[C@H](NC(=O)[C@@H](Cc1cccnc1)NC(=O)[C@H](Cc1ccc(O)cc1)NC(=O)[C@H](CO)NC(=O)[C@@H](Cc1cccnc1)NC(=O)[C@H](Cc1cnc[nH]1)NC(=O)[C@@H]1CCC(=O)N1)C(=O)N[C@@H](CCCCNC(C)C)C(=O)N1CCC[C@H]1C(=O)N[C@H](C)C(N)=O		0.08 nM		
CC(C)C[C@H](NC(=O)[C@@H](CCCCNC(=NC#N)NCc1ccccn1)NC(=O)[C@H](CCCCNC(=NC#N)NCc1ccccn1)NC(=O)[C@H](CO)NC(=O)[C@H](Cc1c[nH]c2ccccc12)NC(=O)[C@H](Cc1cnc[nH]1)NC(=O)[C@@H]1CCC(=O)N1)C(=O)N[C@@H](CCCCNC(C)C)C(=O)N1CCC[C@H]1C(=O)N[C@H](C)C(N)=O		0.27 nM		

The next lines start with results.

EC50 (Rattus norvegicus [1])	Kd [2]	Relative potency [5]	SMILES	further results
50 µg/mL (≈ 34 µM)			CCCC/N=C(\NC#N)NCCCC[C@@H](NC(=O)[C@H](Cc1c[nH]cn1)NC(=O)[C@@H]1CCC(=O)N1)C(=O)N[C@@H](CO)C(=O)N[C@@H](Cc1ccc(O)cc1)C(=O)N[C@H](CCCCN/C(=N/CCCC)NC#N)C(=O)N[C@@H](CC(C)C)C(=O)N[C@@H](CCCCNC(C)C)C(=O)N1CCC[C@H]1C(=O)N[C@H](C)C(N)=O	
50 µg/mL (≈ 33.8 µM)		1.3	CC(C)C[C@H](NC(=O)[C@@H](Cc1ccc(Nc2n[nH]c(N)n2)cc1)NC(=O)[C@H](Cc1ccc(Nc2n[nH]c(N)n2)cc1)NC(=O)[C@H](CO)NC(=O)[C@H](Cc1c[nH]c2ccccc12)NC(=O)[C@H](Cc1c[nH]cn1)NC(=O)[C@@H]1CCC(=O)N1)C(=O)N[C@@H](CCCCNC(C)C)C(=O)N1CCC[C@H]1C(=O)N[C@H](C)C(N)=O	Activity (Rattus norvegicus [3]): Active; Activity (Rattus norvegicus [4]): Weak activity
	0.24 nM		C/N=C(\NC#N)NCCCC[C@@H](NC(=O)[C@H](CCCCN/C(=N\C)NC#N)NC(=O)[C@H](CO)NC(=O)[C@H](Cc1c[nH]c2ccccc12)NC(=O)[C@H](Cc1c[nH]cn1)NC(=O)[C@@H]1CCC(=O)N1)C(=O)N[C@@H](CC(C)C)C(=O)N[C@@H](CCCCNC(C)C)C(=O)N1CCC[C@H]1C(=O)N[C@H](C)C(N)=O	Activity (Rattus norvegicus [6]): Active
	0.27 nM		CC(C)C[C@H](NC(=O)[C@@H](CCCNC(=N)N)NC(=O)[C@H](Cc1ccc(O)cc1)NC(=O)[C@H](CO)NC(=O)[C@@H](CCCCNc1nnc(N)[nH]1)NC(=O)[C@H](Cc1cnc[nH]1)NC(=O)[C@@H]1CCC(=O)N1)C(=O)N[C@@H](CCCCNC(C)C)C(=O)N1CCC[C@H]1C(=O)N[C@H](C)C(N)=O	
		0.23	CC(C)C[C@H](NC(=O)[C@@H](CCCCNc1n[nH]c(N)n1)NC(=O)[C@H](CCCCNc1n[nH]c(N)n1)NC(=O)[C@H](CO)NC(=O)[C@H](Cc1c[nH]c2ccccc12)NC(=O)[C@H](Cc1c[nH]cn1)NC(=O)[C@@H]1CCC(=O)N1)C(=O)N[C@@H](CCCCNC(C)C)C(=O)N1CCC[C@H]1C(=O)N[C@H](C)C(N)=O	Activity (Rattus norvegicus [7]): Active
	0.45 nM	0.3	CCCC/N=C(\NC#N)NCCCC[C@H](NC(=O)[C@H](CC(C)C)NC(=O)[C@@H](CCCCNC(=O)c1cccnc1)NC(=O)[C@H](CCCCNC(=O)c1cccnc1)NC(=O)[C@H](CO)NC(=O)[C@H](Cc1c[nH]c2ccccc12)NC(=O)[C@H](Cc1c[nH]cn1)NC(=O)[C@@H]1CCC(=O)N1)C(=O)N1CCC[C@H]1C(=O)N[C@H](C)C(N)=O	Activity (Rattus norvegicus [8]): Weak activity
158 µg/mL (≈ 114 µM)	0.21 nM	0.2	CC(C)C[C@H](NC(=O)[C@@H](CCCNc1n[nH]c(N)n1)NC(=O)[C@H](CCCNc1n[nH]c(N)n1)NC(=O)[C@H](CO)NC(=O)[C@H](Cc1c[nH]c2ccccc12)NC(=O)[C@H](Cc1c[nH]cn1)NC(=O)[C@@H]1CCC(=O)N1)C(=O)N[C@@H](CCCCNC(C)C)C(=O)N1CCC[C@H]1C(=O)N[C@H](C)C(N)=O	Activity (Rattus norvegicus [7]): Active
	0.32 nM	0.3	CC(C)C[C@H](NC(=O)[C@@H](CCCC/N=C(/NC#N)NC(C)C)NC(=O)[C@H](CCCC/N=C(/NC#N)NC(C)C)NC(=O)[C@H](CO)NC(=O)[C@H](Cc1c[nH]c2ccccc12)NC(=O)[C@H](Cc1c[nH]cn1)NC(=O)[C@@H]1CCC(=O)N1)C(=O)N[C@@H](CCCCNC(C)C)C(=O)N1CCC[C@H]1C(=O)N[C@H](C)C(N)=O	Activity (Rattus norvegicus [9]): inactive; Activity (Rattus norvegicus [10]): Active
		1.6	CCCC/N=C(\NC#N)NCCC[C@@H](NC(=O)[C@H](Cc1c[nH]cn1)NC(=O)[C@@H]1CCC(=O)N1)C(=O)N[C@@H](CO)C(=O)N[C@@H](Cc1ccc(O)cc1)C(=O)N[C@H](Cc1cccnc1)C(=O)N[C@@H](CC(C)C)C(=O)N[C@@H](CCCCNC(C)C)C(=O)N1CCC[C@H]1C(=O)N[C@H](C)C(N)=O	Activity (Rattus norvegicus [13]): Active; Activity (Rattus norvegicus [14]): inactive
19 µg/mL (≈ 14.5 µM)			CC(C)C[C@H](NC(=O)[C@@H](CCCN=C(N)N)NC(=O)[C@H](Cc1ccc(O)cc1)NC(=O)[C@H](CO)NC(=O)[C@@H](Cc1cccnc1)NC(=O)[C@H](Cc1c[nH]cn1)NC(=O)[C@@H]1CCC(=O)N1)C(=O)N[C@@H](CCCCNc1n[nH]c(N)n1)C(=O)N1CCC[C@H]1C(=O)N[C@H](C)C(N)=O	
	1.7 nM		CCCCNC(=NC#N)NCCCC[C@@H](NC(=O)[C@H](Cc1ccc(O)cc1)NC(=O)[C@H](CO)NC(=O)[C@@H](Cc1cccnc1)NC(=O)[C@H](Cc1cnc[nH]1)NC(=O)[C@@H]1CCC(=O)N1)C(=O)N[C@@H](CC(C)C)C(=O)N[C@@H](CCCNC(=N)N)C(=O)N1CCC[C@H]1C(=O)N[C@H](C)C(N)=O	

From ChEMBL document CHEMBL1125607, “Novel gonadotropin-releasing hormone antagonists: peptides incorporating modified N omega-cyanoguanidino moieties” (J Med Chem, 1991)
